Data set [1] deals with Liver. The data set can be described thus: Proinflammatory activity in C57BL/6J mouse liver assessed as CXCL-1 levels at 1 mg/kg, po by multiplex assay (reference value: 25 pg/g). It is filed as functional.
Data set [2] relates to Liver. Nature of the data set: Effect on cytokine profile in C57BL/6J mouse liver assessed as IL-12p70 levels at 0.3 mg/kg, po by multiplex assay (reference value: 5 pg/g). Format: functional, organism-based. An outline of the steps: (§1)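 Single oral gavage in 20% HP-β-CD to healthy C57BL/6 mice, groups of 15 at 0.3, 1, 3, 10 or 30 mg/kg. Three mice per group sacrificed at 0.5, 1, 2, 4 or 7 h. Plasma and liver cytokines by multiplex, maximum level reported, rounded to nearest multiple of 5.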

Data set [3] is described as follows: AUC (0 to last) in C57BL/6J mouse liver at 1 mg/kg, po by LC-MS analysis. Conditions: in vivo. It is filed as ADME, organism-based. Put shortly:
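Healthy C57BL/6 mice were dosed once by mouth at 0.3, 1, 3, 10 or 30 mg/kg in 20% HP-β-CD, in groups of 15 per dose. Three mice per group were sacrificed at 0.5, 1, 2, 4 or 7 h, and plasma and liver compound levels were measured by LC–MS. Values were rounded to whole numbers.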

The subject of data set [4] is Liver. The data set can be described thus: Anti-inflammatory activity in C57BL/6J mouse liver assessed as IL-10 levels at 1 mg/kg, po by multiplex assay (reference value: 2 pg/g). Format: functional. An outline of the steps: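 Mice (C57BL/6) got a single oral dose of 0.3–30 mg/kg in 20% HP-β-CD, in groups of 15. Three per group were sacrificed at 0.5, 1, 2, 4 or 7 h, and liver cytokines were measured by multiplex. Values were rounded to the nearest multiple of 5.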

For data set [5], the target named is T1, TLR7 and TLR8 (Homo sapiens) (UniProt Q9NYK1+Q9NR97). Nature of the data set: Agonist activity at TLR7/8 in human PBMCs co-cultured with primary human hepatocytes infected with HBV genotype C for 12 days assessed as increase in IFNgamma levels up to 5 uM measured after 42 days.
Data set [6] is described as follows: Stability in mouse hepatocytes assessed compound turnover at 1 uM after 60 mins. It is filed as ADME, cell-based, Hepatocyte. Conditions: read-out: Drug metabolism.
The target in data set [7] is T1, TLR7 and TLR8 (Homo sapiens). The data set can be described thus: Agonist activity at TLR7/8 in human PBMCs co-cultured with primary human hepatocytes infected with HBV genotype C for 12 days assessed as increase in MCP1 levels up to 5 uM measured after 42 days.
Data set [8] in a line: Intrinsic clearance in cynomolgus monkey liver microsomes assessed per mg protein at 1 uM up to 60 mins. It is filed as ADME, Macaca fascicularis, microsome. Conditions: read-out: CLH. An outline of the steps: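 Cynomolgus monkey liver microsomes at 1 mg/mL microsomal protein, incubated at 37 °C with 1 μM test compound. Serial samples taken at intervals up to 60 min and analysed for remaining compound concentration to derive intrinsic clearance, expressed as (μL/min)/mg protein and rounded to the nearest whole number.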

In data set [9] the test system is Cynomolgus monkey. The data set can be described thus: Proinflammatory activity in cynomolgus monkey plasma assessed as TNFalpha levels at 9 mg/kg, po after 24 hrs by Luminex assay (reference value: 285 pg/ml). Format: functional, Macaca fascicularis.
Data set [10] addresses T2, Toll-like receptor 7 (Homo sapiens) (UniProt Q9NYK1).
T2 sequence (whole entry): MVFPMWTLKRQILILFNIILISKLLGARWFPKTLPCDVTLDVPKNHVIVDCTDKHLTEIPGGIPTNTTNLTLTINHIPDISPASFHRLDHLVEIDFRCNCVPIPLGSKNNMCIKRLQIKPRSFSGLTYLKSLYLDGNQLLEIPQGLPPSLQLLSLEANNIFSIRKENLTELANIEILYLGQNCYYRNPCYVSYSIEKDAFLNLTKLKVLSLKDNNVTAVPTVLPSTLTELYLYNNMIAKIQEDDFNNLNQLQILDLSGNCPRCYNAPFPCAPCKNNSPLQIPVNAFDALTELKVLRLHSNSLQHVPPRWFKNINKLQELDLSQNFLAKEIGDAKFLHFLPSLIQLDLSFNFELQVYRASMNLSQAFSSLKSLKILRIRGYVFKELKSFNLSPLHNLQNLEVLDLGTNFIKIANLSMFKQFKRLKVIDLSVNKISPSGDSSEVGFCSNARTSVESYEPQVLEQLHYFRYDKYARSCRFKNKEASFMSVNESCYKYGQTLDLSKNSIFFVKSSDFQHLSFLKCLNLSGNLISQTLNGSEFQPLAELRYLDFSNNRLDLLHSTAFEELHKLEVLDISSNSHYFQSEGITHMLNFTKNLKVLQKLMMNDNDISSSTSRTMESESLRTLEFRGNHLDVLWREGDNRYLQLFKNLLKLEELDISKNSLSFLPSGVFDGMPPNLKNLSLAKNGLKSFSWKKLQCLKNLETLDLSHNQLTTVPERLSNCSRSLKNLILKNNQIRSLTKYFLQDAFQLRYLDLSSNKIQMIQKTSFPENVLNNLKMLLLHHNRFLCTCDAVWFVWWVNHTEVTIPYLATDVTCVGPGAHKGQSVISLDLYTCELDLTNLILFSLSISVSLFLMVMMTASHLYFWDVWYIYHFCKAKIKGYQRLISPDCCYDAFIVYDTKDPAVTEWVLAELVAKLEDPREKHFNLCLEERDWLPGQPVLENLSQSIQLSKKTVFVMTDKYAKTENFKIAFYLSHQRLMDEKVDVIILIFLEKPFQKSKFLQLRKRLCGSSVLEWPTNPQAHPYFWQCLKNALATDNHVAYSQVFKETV
Nature of the data set: Agonist activity at human TLR7 expressed in HEK293 cells assessed as induction of receptor activation incubated for 6 hrs by NF-kappaB-luciferase reporter gene assay. It is filed as cell-based. Put shortly: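 HEK cell-based assay using a wild-type TLR7 expression vector; a parallel TLR8 vector construct served for selectivity. Results are expressed as lowest effective concentration (LEC), averaged over independent experiments where determined two or more times. A separate HEK 293 cytotoxicity (TOX) assay gave CC50 alongside.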
For orientation: A reporter such as luciferase makes a cellular process visible.

Data set [11] can be described thus: Cmax in C57BL/6J mouse liver at 0.3 mg/kg, po by LC-MS analysis. Format: ADME, organism-based. The arrangement: dose 0.3 mg/kg, route oral. An outline of the steps:
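Healthy C57BL/6 mice, groups of 15, given a single oral dose (0.3, 1, 3, 10 or 30 mg/kg) in 20% HP-β-CD. Blood drawn at 0.5 h. Three mice per group sacrificed at 0.5, 1, 2, 4 or 7 h, and compound in plasma and liver measured by LC−MS. Values rounded to whole numbers.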

The target of data set [12] is T1, TLR7 and TLR8 (Homo sapiens). Nature of the data set: Agonist activity at TLR7/8 in human PBMCs co-cultured with primary human hepatocytes infected with HBV genotype C for 12 days assessed as increase in TNFalpha levels up to 5 uM measured after 42 days.
Data set [13] concerns Liver. The data set can be described thus: Induction of IFNalpha levels in C57BL/6J mouse liver at 10 mg/kg, po by ELISA (reference value: 30 pg/g). It is filed as functional. A general note: An ELISA detects its analyte on a solid surface through an enzyme-linked reagent.
In data set [14] the test system is Liver. The data set can be described thus: Effect on cytokine profile in C57BL/6J mouse liver assessed as IL-12p70 levels at 10 mg/kg, po by multiplex assay (reference value: 5 pg/g). Format: functional. Put shortly:
as §1

Data set [15] concerns Cynomolgus monkey. Nature of the data set: Upregulation of Tlr7 expression in cynomolgus monkey plasma at 9 mg/kg, po after 24 hrs by Fluidigm RT-qPCR analysis (reference value: 1.8). It is filed as functional, Macaca fascicularis. (Real-time PCR tracks product formation cycle by cycle.)
For the next data set, the system named is Plasma. The data set can be described thus: Effect on cytokine profile in C57BL/6J mouse plasma assessed as IL-12p70 levels at 3 mg/kg, po by multiplex assay (reference value: 560 pg/ml). It is filed as functional. Put shortly:
as §1

The term Cmax denotes the maximum level reached in the sampled fluid or tissue.

Active and inactive are the calls of the source. The rule behind the calls is not given here.

T1 sequence (Q9NR97 whole entry, looked up, one chain of several): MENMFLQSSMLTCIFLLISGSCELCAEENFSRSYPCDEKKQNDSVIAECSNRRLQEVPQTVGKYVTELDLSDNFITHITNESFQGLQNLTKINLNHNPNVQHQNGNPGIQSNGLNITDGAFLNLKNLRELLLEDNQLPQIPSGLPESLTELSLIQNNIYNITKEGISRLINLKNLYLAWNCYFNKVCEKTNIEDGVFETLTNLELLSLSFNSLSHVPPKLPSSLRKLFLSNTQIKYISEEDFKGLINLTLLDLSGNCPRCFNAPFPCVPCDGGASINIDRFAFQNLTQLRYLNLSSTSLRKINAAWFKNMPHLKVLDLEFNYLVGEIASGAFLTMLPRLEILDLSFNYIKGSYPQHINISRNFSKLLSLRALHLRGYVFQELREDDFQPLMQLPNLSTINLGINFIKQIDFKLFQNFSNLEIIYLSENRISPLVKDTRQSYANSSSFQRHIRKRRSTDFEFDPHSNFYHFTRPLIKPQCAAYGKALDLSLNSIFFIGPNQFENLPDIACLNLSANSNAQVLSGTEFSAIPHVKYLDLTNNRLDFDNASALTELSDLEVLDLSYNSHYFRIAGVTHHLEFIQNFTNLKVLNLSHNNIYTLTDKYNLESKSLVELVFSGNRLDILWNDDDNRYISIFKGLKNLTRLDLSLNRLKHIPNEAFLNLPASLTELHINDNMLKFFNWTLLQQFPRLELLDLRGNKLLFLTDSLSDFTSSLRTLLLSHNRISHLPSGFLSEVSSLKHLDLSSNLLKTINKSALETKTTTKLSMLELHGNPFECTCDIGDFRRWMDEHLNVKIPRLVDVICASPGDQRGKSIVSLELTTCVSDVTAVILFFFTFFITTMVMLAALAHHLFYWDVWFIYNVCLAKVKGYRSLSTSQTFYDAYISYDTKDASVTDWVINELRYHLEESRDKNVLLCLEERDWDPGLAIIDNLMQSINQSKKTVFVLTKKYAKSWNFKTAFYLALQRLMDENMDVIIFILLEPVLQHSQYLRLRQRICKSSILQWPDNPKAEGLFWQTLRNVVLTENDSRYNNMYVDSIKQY

With `CCC[C@@H](CCO)Nc1nc(N)nc2c(F)cccc12`, the Activity in the data set on Liver [1] is 6755 pg/g; with Liver [2], “Below limit of detection”; in the data set on Liver [4], 535 pg/g; in the data set on Cynomolgus monkey [9] it was 350 pg/mL; in the data set with Liver [13], 1365 pg/g; in the data set on Liver [14], 790 pg/g. The Activity in the data set on Plasma was found to be 330 pg/mL. This compound also came in with an AUClast in data set [3] of 148 ng·h/g. In addition, the result in data set [5], in [7] and in data set [12] was Active. Further, in data set [6], the metabolised at 1 h, 1 µM is 99%. In addition, the microsomal CLint at 1 µM in data set [8] is 16 µL/min/mg. Besides, the MEC in data set [10] came to 0.15 µM. The Cmax in data set [11] was 32 ng/g. The “fold change (FC)” value in the data set on Cynomolgus monkey [15] amounted to 3.5.

The values above are taken from ChEMBL document CHEMBL4130635, “2,4-Diaminoquinazolines as Dual Toll-like Receptor (TLR) 7/8 Modulators for the Treatment of Hepatitis B Virus” (J Med Chem, 2018).
